Insulin prom inh: TRM-6 insulin promoter activity inhibition; TRM-6 cells (human fetal islet line), insulin promoter-eGFP reporter, imaging; reporter expression induced with tamoxifen; hit rate 0.9% among 130,000; inhibition, % at 2 µM;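 active = inhibition above the mean plus 3 SD, with well images judged a real hit on visual review, cut at about 60% in these data, passing the limit was not always enough; inconclusive = inhibition over the cutoff but images rejected on review; inactive = inhibition not above the cutoff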
Insulin prom up: MIN6 insulin promoter up-regulation | MIN6 insulin promoter-GFP reporter, high-content imaging; stronger effect = higher value | z-score at 5 µM | hit rate 0.3% among 190,000 | AID 1625;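 active = z-score above 3 at 5 µM with at least 500 cells counted in the well; inconclusive = wells under 500 cells, flagged as cytotoxic or low count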
NPY-Y2 PAM-ag: potentiates or activates human NPY-Y2 receptor; P49146; cells expressing NPY-Y2, potentiator/agonist read-out; activation, % at 3.6 µM; hit rate 0.45% among 220,000; AID 1359; in the data active = activation above about 27%;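 note: cells stimulated with NPY near EC25 plus isoproterenol at EC100; 0% = vehicle plus submaximal agonist and 100% = vehicle plus saturating agonist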
Target sequence (P49146 whole entry, looked up): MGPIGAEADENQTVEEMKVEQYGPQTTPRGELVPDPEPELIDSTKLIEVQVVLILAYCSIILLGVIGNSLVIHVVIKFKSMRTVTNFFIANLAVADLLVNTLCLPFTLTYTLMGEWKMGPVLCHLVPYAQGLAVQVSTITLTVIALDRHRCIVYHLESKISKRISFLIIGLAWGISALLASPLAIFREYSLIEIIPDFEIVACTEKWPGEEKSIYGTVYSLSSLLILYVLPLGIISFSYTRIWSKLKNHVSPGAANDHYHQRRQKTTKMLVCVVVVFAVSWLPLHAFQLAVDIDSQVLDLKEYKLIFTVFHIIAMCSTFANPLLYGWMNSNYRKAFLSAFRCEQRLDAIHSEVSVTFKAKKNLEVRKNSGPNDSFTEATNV
NPY-Y2 antag: blocks the human neuropeptide Y Y2 receptor; inhibition, % at 2.7 µM; AID 793; NPY-Y2 expressing cells, antagonist mode; hit rate 0.99% among 140,000; P49146;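 note: 0% = vehicle with agonist challenge and 100% = reference antagonist with challenge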
NPY1 pot ag: human NPY-Y1 potentiation or agonism, primary screen; hit rate 0.37% among 220,000; P25929; NPY-Y1 expressing cells, potentiator/agonist activation; AID 1304; activation, % at 3.6 µM; in the data active = activation above about 33%, passing the limit was not always enough;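 note: cells stimulated with NPY at EC10 then isoproterenol at EC100; 0% = low agonist plus stimulus and 100% = saturating agonist plus stimulus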
Target sequence (P25929 whole entry, looked up): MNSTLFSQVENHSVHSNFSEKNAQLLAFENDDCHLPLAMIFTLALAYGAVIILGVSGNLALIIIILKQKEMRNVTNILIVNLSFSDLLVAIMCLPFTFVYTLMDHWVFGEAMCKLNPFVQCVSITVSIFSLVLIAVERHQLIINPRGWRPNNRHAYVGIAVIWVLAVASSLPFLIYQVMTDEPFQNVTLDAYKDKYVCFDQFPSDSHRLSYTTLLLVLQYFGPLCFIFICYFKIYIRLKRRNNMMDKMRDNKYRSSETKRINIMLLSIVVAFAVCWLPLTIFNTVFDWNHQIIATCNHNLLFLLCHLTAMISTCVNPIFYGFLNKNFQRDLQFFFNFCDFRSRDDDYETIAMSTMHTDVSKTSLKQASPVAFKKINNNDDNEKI
NPY-Y1 antag: blocks the human neuropeptide Y Y1 receptor. P25929. HEK293-CNG Y1 cells, membrane potential fluorescence; NPY at EC95, then isoproterenol. inhibition, % at 3.6 µM. hit rate 1% among 200,000. AID 1040;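 active = inhibition above the campaign mean inhibition of all tested compounds plus 3 SD, cut at about 20% in these data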;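 note: 0% = DMSO wells given NPY plus isoproterenol and 100% = isoproterenol alone without NPY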
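material = HEK293 cells with Y1 receptor plus CNG channel | also added = NPY 25 nM then isoproterenol 1 µM plus Ro 20-1724 25 µM | schedule = dye 3 h, compound 60 min room temperature, stimulation 45 min | measured by = membrane potential fluorescence | benchmarks = high control isoproterenol alone, low control NPY with isoproterenol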
NPY-Y1 ant conf: confirmation of human neuropeptide Y receptor Y1 antagonists; shares compounds with NPY-Y1 antag; HEK293-CNG NPY-Y1, membrane potential fluorescence, cAMP; NPY challenge against isoproterenol-raised cAMP; inhibition, % at 3.6 µM; hit rate 21% among 1,200; in the data active = inhibition above about 20%;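 note: 0% = vehicle with agonist plus stimulus and 100% = stimulus alone without agonist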
NPY2 antag ctr: counter-screen for NPY-Y1 antagonists: human NPY-Y2 antagonism | shares compounds with NPY-Y1 antag | HEK293 NPY-Y2 CNG membrane potential fluorescence; cells given NPY, then isoproterenol | inhibition, % at 3.6 µM | hit rate 28% among 1,200 | AID 1255;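 note: 0% = DMSO with agonist challenge and 100% = reference antagonist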
NPY-Y2 pot conf: human NPY-Y2 potentiation or agonism, confirmation; shares compounds with NPY-Y2 PAM-ag; cell-based NPY-Y2 potentiator/agonist assay; activation, % at 3.6 µM; hit rate 20% among 450; AID 1539; in the data active = activation above about 33%
NPY-Y1 counter: counter-screen for NPY-Y2 potentiators or agonists: NPY-Y1 potentiators or agonists. shares compounds with NPY-Y2 PAM-ag. Y1 HEK293-CNG cells, membrane potential fluorescence. activation, % at 3.6 µM. hit rate 20% among 450; in the data active = activation above about 45%;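 note: cells stimulated with submaximal NPY then isoproterenol with phosphodiesterase inhibitor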
NPY-Y1 agonist 2: counter-screen for NPY-Y2 potentiators: agonists of human NPY-Y1; hit rate 37% among 450; shares compounds with NPY-Y2 PAM-ag; activation, % at 3.6 µM; HEK293 Y1-CNGC, membrane potential fluorescence, agonism;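 active = activation above the mean of DMSO-only control wells plus 3 SD, cut at about 18% in these data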;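 note: cells stimulated with 1 µM isoproterenol plus the PDE inhibitor Ro 20-1724; 0% = isoproterenol with DMSO and no NPY and 100% = 40 nM NPY; Y1 agonists lower the membrane potential dye signal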
CNGC inh: cyclic nucleotide gated channel inhibition as counter-screen; inhibition, % at 3.6 µM; hit rate 32% among 450; HEK293-CNG parental, isoproterenol cAMP, membrane potential fluorescence; AID 1703; shares compounds with NPY-Y2 PAM-ag;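 active = inhibition above the control-well mean plus 3 SD of those wells, cut at about 22% in these data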;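 note: 0% = DMSO with isoproterenol and 100% = DMSO without isoproterenol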
NPY-Y2 ag 2: counter-screen for NPY-Y2 potentiators: agonists of human NPY-Y2 | shares compounds with NPY-Y2 PAM-ag | HEK293 Y2/CNGC cells, membrane potential fluorescence, agonist mode | activation, % at 3.6 µM | hit rate 56% among 450;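 active = activation above the mean of solvent-only control wells plus 3 SD, cut at about 10% in these data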;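 note: cells stimulated by isoproterenol with no NPY added so direct agonism is tested; 0% = DMSO with isoproterenol alone and 100% = NPY at EC100 plus isoproterenol; agonism lowers probe fluorescence through less cAMP and CNG channel opening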
Active calls of the source: *; u = inconclusive; x = no result given. An excerpt weighted towards active compounds, which were near 2.5% of everything screened. Cut-off read from the data, not from the text of the source, unless noted: active = inhibition above about 17%; inactive = the rest.

SMILES | Insulin prom inh | Insulin prom up | NPY-Y2 PAM-ag | NPY-Y2 antag | NPY1 pot ag | NPY-Y1 antag | NPY-Y1 ant conf | NPY2 antag ctr | others
Cc1[nH]c(=O)c(C#N)cc1-c1ccccc1 | -54 | 0.11 | -37 | 15 | -43 | 26* | 20* | 38*
Clc1ccc(SCCOCCN2CCc3ccccc3C2)cc1 | 9 | -2 | -5 | x | -23 | 23* | 15 | 12
Cc1ccc(-n2ncc3c(SCc4cccnc4)ncnc32)c(C)c1 | 50 | -4.4 | 33* | x | -9 | 25* | 13 | 6 | NPY-Y2 pot conf=-17;NPY-Y1 counter=-60;NPY-Y1 agonist 2=-50;CNGC inh=-27;NPY-Y2 ag 2=-23
Cc1ccc(S(=O)(=O)c2ccc(Cl)cc2)cc1S(=O)(=O)NC(C)C(=O)O (configuration not stated) | 12 | -0.04 | 12 | 2 | -5 | -2 | x | x
CCN(CC)C(=O)CSc1nc2cc3c(cc2c(=O)n1Cc1ccc(OC)cc1)OCO3 | 21 | x | 4 | x | -1 | 2 | x | x
CCn1c2ccccc2c2cc(NC(=O)COC(=O)c3cc(S(N)(=O)=O)c(Cl)cc3Cl)ccc21 | x | 0.99 | -5 | x | -1 | -2 | x | x
Cc1cccc(C(C)(C)C)c1OCCCCN1CCCC1 | -53 | -1.2 | -17 | 9 | -23 | 21* | 10 | 15
Cn1nc(C(=O)Nc2cccc(C(F)(F)F)c2)c2ccccc2c1=O | x | 0.95 | -66 | 13 | -50 | 29* | 17 | 9
COc1ccccc1CNC(=O)CCS(=O)(=O)c1cccc2nonc12 | -11 | 0.69 | -4 | 1 | 17 | 1 | x | x
O=C(c1c[nH]c(C(=O)C(Cl)(Cl)Cl)c1)c1ccc(F)cc1Cl | x | 1.7 | -1 | x | 1 | -1 | x | x
O=[N+]([O-])c1ccc2nc(-c3ccncc3)[nH]c2c1 | x | -0.61 | -4 | x | 9 | x | x | x
CCc1nc(N[C@@H](CC(C)C)C(=O)O)c2oc3ccccc3c2n1 | 45 | 0.38 | -20 | 14 | -20 | 26* | 14 | 23*
C/C(CC(=O)Nc1ccc(Cl)cc1)=N\NC(=O)C(=O)N1CCCCC1 | 39 | x | -3 | x | 16 | 2 | x | x
OCCCNCc1cccc2ccccc12 | x | -0.06 | -10 | 4 | -18 | 5 | x | x
Cc1ccc(C(=O)Nc2ccccc2C(=O)N2CCOCC2)cc1[N+](=O)[O-] | -24 | -0.34 | 13 | 4 | -12 | -4 | x | x
Fc1ccc(-c2nnsc2Sc2ccccn2)cc1 | x | -0.3 | 0 | x | -6 | -2 | x | x
CCCn1c(=N)n(CC(O)c2ccco2)c2ccccc21 (configuration not stated) | 7 | 0.2 | -4 | 2 | 20 | 1 | x | x
Cc1nn(C)cc1CN(C)S(=O)(=O)c1cccc([N+](=O)[O-])c1 | x | -0.2 | -2 | x | -5 | -4 | x | x
CNCCCOc1cccc(Oc2ccccc2)c1 | x | 0.39 | -14 | x | -8 | 23* | 6 | 13
Cc1ccccc1C(=O)Nc1ccc(C(=O)N/N=C/c2ccc(O)c(Br)c2)cc1 | x | -0.7 | -10 | x | 5 | -2 | x | x
CC(/C=N/NC(=O)c1n[nH]c2c1CCC2)=C\c1ccccc1 | -58 | -0.97 | -28 | 5 | -16 | 22* | 7 | 17*
CC1(C)CC(=O)C(C(=O)C2CCN(S(=O)(=O)c3ccccc3)CC2)C(=O)C1 | x | 0.64 | 6 | x | -3 | -3 | x | x
O=C(CCCCN1CCCCC1)c1ccc2c(c1)Cc1ccccc1-2 | -67 | -1.9 | -23 | x | -45 | 24* | 19 | 7
COC(=O)c1c(NC(=O)C2COc3ccccc3O2)sc2c1CCN(Cc1ccccc1)C2 (configuration not stated) | x | -0.12 | -28 | 15 | -17 | 22* | 31* | 24*
O=C(c1ccco1)N(CCC(c1ccccc1)c1ccco1)Cc1ccc(F)cc1 (configuration not stated) | x | -0.5 | -44 | 6 | -21 | 25* | 13 | 13
SMILES | Insulin prom inh | Insulin prom up | NPY-Y2 PAM-ag | NPY-Y2 antag | NPY1 pot ag | NPY-Y1 antag | NPY-Y1 ant conf | NPY2 antag ctr | others
COn1c(SCc2ccc(Cl)cc2)nc2ccccc2c1=O | -77 | -0.43 | -16 | 10 | -52 | 38* | 27* | 21*
OC(COc1c(F)cc(Br)cc1F)CN1CCN(c2ccc(F)cc2)CC1 (configuration not stated) | 10 | -2 | 2 | 7 | -23 | 20* | 4 | 9
O=C(N/N=C/c1ccccc1OC(=O)c1ccc2c(c1)OCO2)c1cccc(F)c1 | 0 | -0.42 | -11 | 17 | -25 | 21* | 16 | 9
O=C(O)c1cc(-c2ccccc2)n(-c2ccccc2)n1 | -51 | -0.15 | -11 | 11 | -20 | 24* | 5 | 10
Cc1cc(C)c(C)c(OCC(=O)NCc2nc(-c3ccccc3)no2)c1 | -45 | x | -23 | 10 | -25 | 18 | x | x
COc1cccc(CN2CCN(CCc3ccccc3)C(CCO)C2)c1OC (configuration not stated) | 20 | x | 1 | x | -7 | 2 | x | x
CCN(CC)Cc1cc(CCNC(=O)c2ccc(Cl)cc2)ccc1O | -3 | x | 0 | 4 | 4 | 4 | x | x
O=C(NCc1ccco1)c1ccccc1-c1nc(-c2ccc(F)cc2)no1 | x | 0.16 | -12 | x | -13 | x | x | x
Clc1ccc(-c2csc(Nc3ccccc3)[n+]2Cc2ccco2)c(Cl)c1 | x | -0.44 | -10 | x | -6 | 32* | 23* | 12
CCOC(=O)c1sc(NC(NC(=O)c2ccco2)(C(=O)OC)C(F)(F)F)nc1C (configuration not stated) | x | -0.51 | -13 | 5 | 2 | 32* | 8 | 13
COCCNC(=O)COc1cccc2c1OC(C)(C)C2 | -14 | -0.19 | 15 | x | 11 | 3 | x | x

Compound activity from PubChem.
